# NR2E3 ag-1 – activates human photoreceptor nuclear receptor NR2E3; Q9Y5X4; AID 2300; inhibition of corepressor binding, % at 4.78 µM; actives 0.12% (n = 320,000); GST-NR2E3/biotin-RetCOR TR-FRET, 1536-well;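 active = percent inhibition above the cutoff of mean plus 3 SD of all tested compounds, set per screening campaign, cut at about 20% in these data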;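 also: 0% = DMSO wells and 100% = biotin wells as full block of FRET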
# Target sequence (Q9Y5X4 whole entry, looked up): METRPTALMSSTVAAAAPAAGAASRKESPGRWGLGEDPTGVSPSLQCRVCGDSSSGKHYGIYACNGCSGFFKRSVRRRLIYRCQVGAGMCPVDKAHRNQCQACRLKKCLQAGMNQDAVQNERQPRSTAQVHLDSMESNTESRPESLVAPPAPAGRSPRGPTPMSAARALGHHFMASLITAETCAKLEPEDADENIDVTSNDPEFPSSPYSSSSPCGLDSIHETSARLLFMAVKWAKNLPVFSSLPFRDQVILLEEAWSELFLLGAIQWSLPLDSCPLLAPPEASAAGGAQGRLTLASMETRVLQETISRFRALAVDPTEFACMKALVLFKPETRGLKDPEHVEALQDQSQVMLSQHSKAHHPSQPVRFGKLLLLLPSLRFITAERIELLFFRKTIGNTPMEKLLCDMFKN
#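 System: GST-tagged NR2E3 plus biotinylated RetCOR corepressor; Amount: 1.35 nM GST-tagged NR2E3 final; Dosing: single nominal compound dose of 4.8 µM; Schedule: 5 h incubation at 4 °C; Technique: TR-FRET with europium anti-GST and streptavidin-D2, 340 nm excitation; Controls: biotin wells as high control, 0.6% DMSO wells as low control.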
# FXN GAA850 act – increases GAA850 frataxin promoter reporter activity | AID 540364 | activation, % at 6 µM | HEK293 lucGAA850 FXN promoter luciferase reporter, 24 h; percent of 10 µM SAHA response | actives 0.56% (n = 360,000);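 active = activation above the average of all compounds screened plus 3 SD, cutoff fixed separately per campaign, cut at about 7.5% in these data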;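 also: 0% = DMSO wells and 100% = 10 µM SAHA wells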
# Myeloid diff 2 – compounds promoting myeloid differentiation. ER-HoxA9 myeloid progenitors, lysozyme-GFP differentiation, flow cytometry. calls only at 10 µM. actives 1% (n = 360,000). AID 624256;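 active = normalized GFP-positive differentiation at or above the plate's own cutoff, the solvent-only control mean plus 3 SD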;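 also: cells exposed to compound for four days before flow analysis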
# T cell HTS – T cell immune modulation candidate; 2C CD8+ T cell-vesicle binding, flow cytometry; stronger effect = lower value; response (vesicle binding), % at 7 µM; actives 0.068% (n = 330,000);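 active = response, share of CD8 T cells binding vesicles, and their 90th percentile fluorescence all below set limits, cut at about 80% in these data, passing the limit was not always enough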;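 also: values below 100% mean blocked vesicle binding to the CD8+ T cells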
#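 System: murine 2C transgenic CD8+ T lymphocytes; also added: QL9-loaded Drosophila micro-vesicles; times: binding 1.5 h at 37 °C; measured by: flow cytometry, PE anti-B7-1 (FL2) versus Alexa647 anti-CD8 (FL8), PFA-fixed; control set: Peptide-free naked vesicles (low) and QL9 vesicles with 0.7% DMSO vehicle (high)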
# NR2E3 ag-2 – agonists of human NR2E3 nuclear receptor | Q9Y5X4 | CHO-S Gal4-NCOR/VP16-NR2E3 two-hybrid, luciferase | actives 0.35% (n = 360,000) | inhibition of corepressor binding, % at 3.98 µM;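 active = inhibition above the mean of all tested compounds plus 3 SD, cut at about 70% in these data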;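 also: 0% = DMSO with NR2E3 transfected cells and 100% = cells lacking NR2E3 construct; higher means lower luciferase signal from less NR2E3 corepressor binding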
# Numbers without * were called inactive; i = inactive; x = no result shown; + = active, no number; ! = a repeat was not active. Hits are enriched below; roughly 2% of the tested compounds scored in any of these assays.
SMILES,NR2E3 ag-1,FXN GAA850 act,Myeloid diff 2,T cell HTS,NR2E3 ag-2
CC(=O)Nc1cc(-c2ccc(F)cc2)cn2c(-c3ccc(S(C)(=O)=O)cc3)cnc12,x,1,i,x,-13
CCCNC(=O)c1cc2c(c(-c3cccc(-c4ccccc4F)c3)n1)[C@H](CCO)N(C(=O)CC1CC1)C2,x,x,i,x,1
CCN(C[C@H]1N[C@@](CC)(C(=O)OC)[C@H]2C(=O)N(Cc3ccccc3)C(=O)[C@@H]12)S(=O)(=O)c1ccc(-c2ccccc2)cc1,x,-1,i,178,-2
CCN(CC)c1ccc(/C=C(\C#N)C(N)=S)cc1,-1,2,+,115,-32
COC(=O)c1ccc(NC(=O)c2ccc(NS(=O)(=O)c3cccc4cccnc34)cc2)cc1,1,-2,i,63,-1
Cc1cc2c(SCc3ccccc3Cl)nc(N)nc2nc1C,x,2,+,x,4
Cc1cccc(Nc2nc(N)nc(-c3oc4ccccc4c3C)n2)c1,0,1,+,283,-135
Cc1cccc(C)c1NC(=O)C(CCc1ccccc1)n1c(=O)c(-c2ccccc2)nc2ccccc21 (stereo not given),x,x,i,x,x
CCOC(=O)C1(CC2CC2)CCN(C(=O)c2ocnc2C)CC1,0,3,+,115,-63
O=C(NCc1ccco1)C1CCN(C(=O)c2ccc(Cl)cc2Cl)CC1,0,-1,+,310,13
CSC1=NC(C)(C)C=C(/C=C/c2ccc(Cl)cc2Cl)N1,-1,0,+,200,-11
CCN(CC)C(=O)C1=C(C)N(Cc2ccc(F)cc2)C(=O)C(CC(=O)NCC2CCCCC2)C1 (stereo not given),x,-3,i,x,-25
COC(=O)c1c(-c2ccccc2OC)sc2cc3c(cc12)OCO3,x,1,i,475,-17
COc1cc(/C=C2/C(=O)NN(c3ccc(C)c(Cl)c3)C2=O)cc([N+](=O)[O-])c1O,x,-1,+,194,-35
CN(CCNC(=O)C1CCN(c2ncnc3c2nc2n3CCCCC2)CC1)Cc1ccccc1,2,-3,+,864,11
CC1=C(C#N)C(=O)N(C2CCS(=O)(=O)C2)C(=O)/C1=C\c1ccco1 (stereo not given),27*,x,x,324,x
CN(Cc1ccc(Cl)cc1Cl)C(=O)c1cccc(S(=O)(=O)N2CCN(c3ccccc3)CC2)c1,4,-2,i,141,23
CC1(C)CC(=O)C2=C(C1)NC(SCC(=O)Nc1ccccc1)=C(C#N)C21CCCCC1,0,-1,i,307,-12
COC1OC2COC(c3ccccc3)OC2C2OC12 (stereo not given),x,2,i,x,-1
CC(C)Cn1c(=O)c(C(=O)Nc2ccncc2)c(O)c2ccccc21,-1,2,+,266,-5
O=[N+]([O-])c1ccc(-c2ccc(/C=N/Nc3nc(NCc4ccccc4)nc(N4CCOCC4)n3)o2)cc1,2,0,+,496,26
O=C(/C(=C/c1ccc(Cl)cc1)c1nc2ccccc2[nH]1)c1ccccc1,-2,-13,+,312,-44
Cc1cc(-c2onc3ccc(Cl)cc23)ccc1O,2,0,i,188,-31
COc1ccc(C(CC(=O)c2ccc(C)cc2)Sc2ccccc2N)cc1 (stereo not given),x,3,i,x,-70
Cc1ccc(-c2csc3nc[nH]c(=S)c23)cc1,3,2,i,269,25
SMILES,NR2E3 ag-1,FXN GAA850 act,Myeloid diff 2,T cell HTS,NR2E3 ag-2
Cc1nc(C(F)(F)F)nc(Nc2ccc(Br)cc2)c1C#N,6,5,i,495,-17
N#Cc1c(N)nc(SCC(=O)NC2CCCCC2)c(C#N)c1-c1ccc(Cl)cc1,4,1,i,520,14
CCOC(=O)c1sc2nc3c(SCCC(=O)O)cc(C(=O)c4cc(OC)ccc4O)cn3c(=O)c2c1C,x,4,+,x,-68
COc1cc(NC(=O)c2ccc(-c3ccc(F)c(F)c3)c3ccoc23)cc(OC)c1OC,x,-2,i,x,-16
C=CCc1cccc(/C=N/NC(=O)CCC(=O)Nc2ccc(F)cc2)c1O,0,-1,+,292,-17
CCOC(=O)C1=C(C)N=c2s/c(=C/c3ccc(OCC(=O)O)cc3)c(=O)n2C1c1ccc(F)cc1 (stereo not given),-1,2,+,89,-14
O=C1OCCN1C(=O)[C@H]1[C@H](c2ccc([N+](=O)[O-])cc2)C(c2ccc(F)cc2)=NN1c1ccc(Br)cc1,x,-1,i,x,-43
NNC(=O)Cc1cccc2ccc(Cl)cc12,x,-1,i,x,-6
O=[N+]([O-])c1ccc(N=Nc2c(O)[nH]c3ccc(F)cc23)cc1,-3,5,i,i,-47

# Bioassay records deposited in PubChem BioAssay by several laboratories.
